We go through 28 molecules from ChEMBL document CHEMBL2311425, “Histone deacetylase (HDAC) inhibitors with a novel connecting unit linker region reveal a selectivity profile for HDAC4 and HDAC5 with improved activity against chemoresistant cancer cells” (J Med Chem, 2013).

In general, IC50 refers to the concentration at which inhibition is half-maximal. A higher IC50 goes with a need for much substance.

Test [1] has as its target Histone deacetylase. Description: Inhibition of HDAC in cisplatin resistant human A2780 cells after 18 hrs by fluorescence assay. The class given is cell-based.
Test [2] deals with Histone deacetylase. Nature of the test: Inhibition of HDAC in human A2780 cells after 18 hrs by fluorescence assay. It is filed as cell-based.
For test [3], the system named is A2780 CisR (Homo sapiens). Nature of the test: cells. Conditions: 72 h.
Test [4] concerns A2780. Description: Cytotoxicity against human A2780 cells after 72 hrs by MTT assay. The class given is functional, cell-based. To be noted: A2780, 72 h.
Test [5] concerns A2780. Nature of the test: Cytotoxicity against cisplatin resistant human A2780 cells up to 100 uM after 72 hrs by MTT assay. The class given is functional, cell-based. In a few lines: (§1)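 A2780 or its cisplatin-resistant subclone A2780CisR, seeded 5000 cells/well, grown in RPMI 1640 with 10% FCS at 37 °C, 5% CO2. Compound exposure began 24 h after seeding and lasted 72 h. MTT (5 mg/mL in PBS) was added, formazan dissolved in DMSO, absorbance read at 544 and 690 nm. IC50 from four-parameter logistic fit, ≥3 experiments in triplicate.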

Test [6] concerns A2780. Nature of the test: Cytotoxicity against human A2780 cells up to 100 uM after 72 hrs by MTT assay. It is filed as functional, cell-based. A digest of the protocol: as §1
(Formazan colour is commonly taken as a measure of viable cells.)

Calls of active or inactive are those of the source. No cut-off for these calls is given here. Bounds are passed on as bounds.

For `O=C(CCCCCONC(=O)NNc1ccccc1)NO`, the 50% inhibitory concentration (IC50) came to 4.95 µM against Histone deacetylase [1], 5.86 µM against Histone deacetylase [2], 42.4 µM in test [3] and 34.9 µM in the test with A2780 [4].

With `CC(C)c1ccc(C(=O)NOCCCCCC(=O)NO)cc1`, the half-maximal inhibitory concentration (IC50) against Histone deacetylase [1] was 0.5 µM; at Histone deacetylase [2], 0.6 µM; in test [3], 4.96 µM; with A2780 [4], 4.13 µM.

Regarding `COc1ccc(NC(=O)NOCCCCCC(=O)O)cc1`, the outcome in the test with A2780 [5] and in the test on A2780 [6] was inactive. The IC50 (in test [3]; with A2780 [4]) was above 100 µM throughout.

As for `O=C(CCCCONC(=O)Nc1ccccc1)NO`, the IC50 came out at 16.6 µM at Histone deacetylase [1], 15.2 µM at Histone deacetylase [2], 35.2 µM in test [3] and 62.6 µM in the test with A2780 [4].

For the molecule `Cc1ccc(C(=O)NOCCCCCC(=O)NO)cc1`, the half-inhibitory concentration (IC50) was determined as 3.46 µM on Histone deacetylase [1], 4.21 µM against Histone deacetylase [2], 5 µM in test [3] and 4.09 µM with A2780 [4].

For `O=C(O)CCCCCONC(=O)Nc1ccccc1`, the IC50 against Histone deacetylase [1] is above 100 µM; on Histone deacetylase [2], above 100 µM; in test [3], 72.5 µM; in the test on A2780 [4], 23.5 µM.

Take `O=C(CCCCCONC(=O)c1ccc(C(F)(F)F)cc1)NO`: the IC50 came to 1.95 µM on Histone deacetylase [1], 2.09 µM at Histone deacetylase [2], 30.8 µM in test [3] and 9.53 µM in the test with A2780 [4].

Turning to `CC(C)(C)c1ccc(NC(=O)NOCCCCCC(=O)NO)cc1`, the IC50 at Histone deacetylase [1] amounted to 1.32 µM; against Histone deacetylase [2], 1.41 µM; in test [3], 8.8 µM; with A2780 [4], 6.34 µM.

In the case of `CC(/C=C/C(=O)NO)=C\[C@@H](C)C(=O)c1ccc(N(C)C)cc1` [TRICHOSTATIN], the IC50 in test [3] is 0.22 µM; in the test with A2780 [4], 0.29 µM.

As for `O=C(O)CCCCCONC(=O)Nc1cccc2ccccc12`, the result with A2780 [5] and with A2780 [6] was inactive. In addition, the IC50 (in test [3]; with A2780 [4]) was above 100 µM each time.

On to `Cc1ccc(NC(=O)NOCCCCCC(=O)O)cc1`, for which the result in the test on A2780 [5] and in the test on A2780 [6] was inactive. The IC50 (in test [3]; in the test on A2780 [4]) was above 100 µM each time.

For `Cc1ccccc1NC(=O)NOCCCCCC(=O)NO`, the IC50 was 8.86 µM at Histone deacetylase [1], 11.7 µM at Histone deacetylase [2], 30.1 µM in test [3] and 23 µM in the test with A2780 [4].

For the molecule `CN(O)C(=O)CCCCCONC(=O)Nc1ccccc1`, the IC50 is above 100 µM against Histone deacetylase [1], above 100 µM against Histone deacetylase [2], above 100 µM in test [3] and 87.9 µM in the test on A2780 [4].

Regarding `O=C(O)CCCCCONC(=O)Nc1ccc(F)cc1`, the IC50 against Histone deacetylase [1] was above 100 µM; against Histone deacetylase [2] it was above 100 µM; in test [3], 73.1 µM; in the test with A2780 [4] it was 67.8 µM.

With `Cc1cccc(NC(=O)NOCCCCCC(=O)NO)c1`, the IC50 came out at 5.38 µM against Histone deacetylase [1], 7.63 µM against Histone deacetylase [2], 8.12 µM in test [3] and 8.33 µM in the test on A2780 [4].

As to `O=C(CCCCCONC(=O)c1ccc(F)cc1)NO`, the IC50 at Histone deacetylase [1] was found to be 2 µM; at Histone deacetylase [2], 2.57 µM; in test [3] it was 60.3 µM; with A2780 [4], 16.4 µM.

`COc1ccc(NC(=O)NOCCCCCC(=O)NO)cc1`: the 50% inhibitory concentration (IC50) against Histone deacetylase [1] is 5.73 µM; on Histone deacetylase [2], 6.64 µM; in test [3] it was 18.2 µM; in the test on A2780 [4], 10.3 µM.

For `Cc1cc(C)cc(NC(=O)NOCCCCCC(=O)NO)c1`, the IC50 is 4.64 µM against Histone deacetylase [1], 5.27 µM against Histone deacetylase [2], 5.11 µM in test [3] and 2.43 µM with A2780 [4].

As to `O=C(CCCCCONC(=O)Nc1cccc2ccccc12)NO`, the half-inhibitory concentration (IC50) against Histone deacetylase [1] was found to be 0.9 µM; against Histone deacetylase [2] it was 1.06 µM; in test [3], 7.87 µM; with A2780 [4], 7.63 µM.

With `CC(C)c1ccc(NC(=O)NOCCCCCC(=O)NO)cc1`, the IC50 against Histone deacetylase [1] was 2.05 µM; against Histone deacetylase [2] it was 2.86 µM; in test [3], 58.8 µM; in the test with A2780 [4], 27.1 µM.

On to `O=C(CCCCCONC(=O)Nc1ccccc1)Nc1ccccc1O`, for which the IC50 on Histone deacetylase [1] stood at 43.9 µM; against Histone deacetylase [2] it was 34 µM; in test [3], 84.6 µM; with A2780 [4], 35 µM.

With `Cc1ccccc1C(=O)NOCCCCCC(=O)NO`, the IC50 was found to be 15.4 µM on Histone deacetylase [1], 17.1 µM at Histone deacetylase [2], 33.8 µM in test [3] and 25.6 µM with A2780 [4].

Turning to `Cc1ccc(NC(=O)NOCCCCCC(=O)NO)cc1`, the IC50 on Histone deacetylase [1] worked out at 1.43 µM; against Histone deacetylase [2], 1.45 µM; in test [3], 10.2 µM; in the test with A2780 [4], 8.05 µM.

On to `O=C(CCCCCONC(=O)c1ccccc1)NO`, for which the IC50 was 1.26 µM against Histone deacetylase [1], 1.58 µM against Histone deacetylase [2], 5.72 µM in test [3] and 8.33 µM in the test with A2780 [4].

As for `O=C(CCCCCONC(=O)Nc1ccccc1)NO`, the IC50 worked out at 1.71 µM against Histone deacetylase [1], 1.7 µM against Histone deacetylase [2], 5.47 µM in test [3] and 8.47 µM in the test on A2780 [4].

On to `O=C(CCCCCONC(=O)Nc1ccc(F)cc1)NO`, for which the IC50 at Histone deacetylase [1] is 1.66 µM; against Histone deacetylase [2], 2.04 µM; in test [3], 9.34 µM; in the test on A2780 [4], 9.05 µM.

For `Nc1ccccc1NC(=O)CCCCCONC(=O)Nc1ccccc1`, the IC50 was 43.9 µM against Histone deacetylase [1], 34 µM against Histone deacetylase [2], 86.9 µM in test [3] and 62.5 µM in the test on A2780 [4].

As for `O=C(CCCCCONC(=O)Nc1cnc2ccccc2c1)NO`, the IC50 against Histone deacetylase [1] turned out to be 0.85 µM; at Histone deacetylase [2], 1.07 µM; in test [3], 11.6 µM; in the test with A2780 [4], 10.8 µM.
